Reference: ChEMBL document CHEMBL1121797, “Studies on chiral interactions of 1-(2,5-dimethoxy-4-methylphenyl)-2-aminopropane and the corresponding N-hydroxy metabolites with cytochrome P-450” (J Med Chem, 1981)
Several values for one entry are separate records, joined by “and”; a condition that tells them apart may be missing. Equal values may be shown once.

Columns and labels:
Cytochrome P450 2C19 [1] = molecular target: T1, Cytochrome P450 2C19 (Homo sapiens, UniProt P33261); test: (§1) Extent of complex formation with 20 uM compound; format: ADME, Oryctolagus cuniculus; conditions: rabbit
Cytochrome P450 2C19 [2] = molecular target: T1, Cytochrome P450 2C19; test: (§2) Extent of complex formation with 30 uM compound; format: ADME, Oryctolagus cuniculus; conditions: rabbit
Cytochrome P450 2C19 [3] = molecular target: T1, Cytochrome P450 2C19; test: Initial rate of complex formation with 20 uM compound; format: ADME, Oryctolagus cuniculus; conditions: rabbit
Cytochrome P450 2C19 [4] = molecular target: T1, Cytochrome P450 2C19; test: Percent inhibition of formation of metabolic intermediate complex between Cytochrome P450 and compound 1a (30 uM) initially, following incubation at compound concentration of 0 uM; format: ADME, Oryctolagus cuniculus; conditions: rabbit, probe compound 1a (30 uM)
How it was run: (§3)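 Inverse cross-inhibition in NADPH-supplemented rabbit liver microsomes at 37 °C. Preincubation with racemic hydroxylamine at 0–30 μM, monitoring 457-nm complex formation. The amine was then added at 30 μM, or racemic hydroxylamine at 30 μM. Initial rate and plateau extent were taken from ΔA457–500 nm tracings. Percent inhibition is relative to incubation in fresh microsomes.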

Cytochrome P450 2C19 [5] = molecular target: T1, Cytochrome P450 2C19; test: (§4) Extent of complex formation with 5 uM compound; format: ADME, Oryctolagus cuniculus; conditions: rabbit
Cytochrome P450 2C19 [6] = molecular target: T1, Cytochrome P450 2C19; test: Initial rate of complex formation without compound; format: ADME, Oryctolagus cuniculus; conditions: rabbit; how it was run: as §3
Cytochrome P450 2C19 [7] = molecular target: T1, Cytochrome P450 2C19; test: Initial rate of complex formation with20 uM compound; format: ADME, Oryctolagus cuniculus; conditions: rabbit, 20 µM
Cytochrome P450 2C19 [8] = molecular target: T1, Cytochrome P450 2C19; test: (§5) Initial rate of complex formation with 30 uM compound; format: ADME, Oryctolagus cuniculus; conditions: rabbit
Cytochrome P450 2C19 [9] = molecular target: T1, Cytochrome P450 2C19; test: Initial rate of complex formation with 15 uM compound; format: ADME, Oryctolagus cuniculus; conditions: rabbit
Cytochrome P450 2C19 [10] = molecular target: T1, Cytochrome P450 2C19; test: as §5; format: ADME, Oryctolagus cuniculus; conditions: rabbit; remark: listed apart in the source
Cytochrome P450 2C19 [11] = molecular target: T1, Cytochrome P450 2C19; test: Initial rate of complex formation with 5 uM compound; format: ADME, Oryctolagus cuniculus; conditions: rabbit
Cytochrome P450 2C19 [12] = molecular target: T1, Cytochrome P450 2C19; test: Extent of complex formation without compound; format: ADME, Oryctolagus cuniculus; conditions: rabbit; how it was run: as §3
Cytochrome P450 2C19 [13] = molecular target: T1, Cytochrome P450 2C19; test: as §4; format: ADME, Oryctolagus cuniculus; conditions: rabbit; remark: listed apart in the source
Cytochrome P450 2C19 [14] = molecular target: T1, Cytochrome P450 2C19; test: as §1; format: ADME, Oryctolagus cuniculus; conditions: rabbit; remark: listed apart in the source
Cytochrome P450 2C19 [15] = molecular target: T1, Cytochrome P450 2C19; test: as §2; format: ADME, Oryctolagus cuniculus; conditions: rabbit; remark: listed apart in the source
Cytochrome P450 2C19 [16] = molecular target: T1, Cytochrome P450 2C19; test: as §1; format: ADME, Oryctolagus cuniculus; conditions: rabbit; remark: listed apart in the source
Cytochrome P450 2C19 [17] = molecular target: T1, Cytochrome P450 2C19; test: as §5; format: ADME, Oryctolagus cuniculus; conditions: rabbit; remark: listed apart in the source
Cytochrome P450 2C19 [18] = molecular target: T1, Cytochrome P450 2C19; test: as §1; format: ADME, Oryctolagus cuniculus; conditions: rabbit; remark: listed apart in the source
Cytochrome P450 2C19 [19] = molecular target: T1, Cytochrome P450 2C19; test: Extent of complex formation with 15 uM compound; format: ADME, Oryctolagus cuniculus; conditions: rabbit
Cytochrome P450 2C19 [20] = molecular target: T1, Cytochrome P450 2C19; test: as §2; format: ADME, Oryctolagus cuniculus; conditions: rabbit; remark: listed apart in the source
Cytochrome P450 2C19 [21] = molecular target: T1, Cytochrome P450 2C19; test: Percent inhibition of formation of metabolic intermediate complex between Cytochrome P450 and compound 1a (30 uM) initially, on pre-incubation with compound concentration of 5 uM; format: ADME, Oryctolagus cuniculus; conditions: rabbit, probe compound 1a (30 uM); how it was run: as §3
Cytochrome P450 2C19 [22] = molecular target: T1, Cytochrome P450 2C19; test: as §2; format: ADME, Oryctolagus cuniculus; conditions: rabbit; remark: listed apart in the source
Cytochrome P450 2C19 [23] = molecular target: T1, Cytochrome P450 2C19; test: as §5; format: ADME, Oryctolagus cuniculus; conditions: rabbit; remark: listed apart in the source
[24] = Lag time between the addition of compound (30 uM) and the first appearance of chromophore; format: ADME
How it was run: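 Rabbit liver microsomes at 2 mg protein/mL with 0.1 mM EDTA, 37 °C, substrate 30 μM. Complex formation started with 0.4 mM NADPH and followed by dual-wavelength absorbance, 457 vs 500 nm. Initial rate is the initial slope, ΔA×10^4 per nmol P-450 per min. Extent is the plateau absorbance. Lag is the time from NADPH addition to first 457-nm chromophore. Triplicate or single runs.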

T1 sequence (P33261 whole entry): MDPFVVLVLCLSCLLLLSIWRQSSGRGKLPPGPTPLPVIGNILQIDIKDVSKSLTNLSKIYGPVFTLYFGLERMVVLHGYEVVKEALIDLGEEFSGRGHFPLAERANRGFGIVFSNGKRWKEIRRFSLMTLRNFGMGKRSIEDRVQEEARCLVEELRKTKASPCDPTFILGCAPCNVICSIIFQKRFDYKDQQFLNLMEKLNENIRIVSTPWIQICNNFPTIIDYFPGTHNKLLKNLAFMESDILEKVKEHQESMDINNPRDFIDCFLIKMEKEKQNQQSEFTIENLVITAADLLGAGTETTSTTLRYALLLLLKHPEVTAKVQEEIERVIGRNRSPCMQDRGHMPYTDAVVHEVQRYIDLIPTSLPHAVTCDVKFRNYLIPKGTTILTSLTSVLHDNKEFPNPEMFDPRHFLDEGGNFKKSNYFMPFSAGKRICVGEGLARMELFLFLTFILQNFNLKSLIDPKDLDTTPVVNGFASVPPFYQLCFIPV

COc1cc(C[C@@H](C)NO)c(OC)cc1C.COc1cc(C[C@H](C)NO)c(OC)cc1C showed a Complex_formation (Cytochrome P450 2C19 [1]) of 108 deltaA.10^4nmol-1, a Complex_formation (Cytochrome P450 2C19 [2]) of 27 deltaA.10^4nmol-1 and an Initial_rate (Cytochrome P450 2C19 [3]) of 89 deltaA.10^4nmol-1.min-1. For the same molecule, the inhibition at 0 uM (Cytochrome P450 2C19 [4]) was 30%, the Complex_formation (Cytochrome P450 2C19 [5]) was 39 deltaA.10^4nmol-1 and the Initial_rate (Cytochrome P450 2C19 [6]) was 46 deltaA.10^4nmol-1.min-1 and 124 deltaA.10^4nmol-1.min-1. For the same molecule, the Initial_rate (Cytochrome P450 2C19 [7]) was 87 deltaA.10^4nmol-1.min-1, the Initial_rate (Cytochrome P450 2C19 [8]) was 12.4 deltaA.10^4nmol-1.min-1 and the Initial_rate (Cytochrome P450 2C19 [9]) was 131 deltaA.10^4nmol-1.min-1. For the same molecule, the Initial_rate (Cytochrome P450 2C19 [10]) was 177 deltaA.10^4nmol-1.min-1 and 176 deltaA.10^4nmol-1.min-1, the Initial_rate (Cytochrome P450 2C19 [11]) was 52 deltaA.10^4nmol-1.min-1 and the Complex_formation (Cytochrome P450 2C19 [12]) was 76 deltaA.10^4nmol-1 and 95 deltaA.10^4nmol-1. The Complex_formation (Cytochrome P450 2C19 [13]) was 43 deltaA.10^4nmol-1 and 85 deltaA.10^4nmol-1, the Complex_formation (Cytochrome P450 2C19 [14]) was 109 deltaA.10^4nmol-1 and the Complex_formation (Cytochrome P450 2C19 [15]) was 30 deltaA.10^4nmol-1. The Complex_formation (Cytochrome P450 2C19 [16]) was 85 deltaA.10^4nmol-1, the Initial_rate (Cytochrome P450 2C19 [17]) was 5.5 deltaA.10^4nmol-1.min-1 and the Complex_formation (Cytochrome P450 2C19 [18]) was 90 deltaA.10^4nmol-1. For the same molecule, the Complex_formation (Cytochrome P450 2C19 [19]) was 97 deltaA.10^4nmol-1, the Complex_formation (Cytochrome P450 2C19 [20]) was 139 deltaA.10^4nmol-1 and 135 deltaA.10^4nmol-1 and the inhibition at 5 µM (Cytochrome P450 2C19 [21]) was 80%. It also gave a Complex_formation (Cytochrome P450 2C19 [22]) of 51 deltaA.10^4nmol-1, an Initial_rate (Cytochrome P450 2C19 [23]) of 5 deltaA.10^4nmol-1.min-1 and a Lag time [24] of 0 s.
